Reference: ChEMBL document CHEMBL1133148 (Bioorg Med Chem Lett, 2000)

Columns and labels:
Mu-type opioid receptor [1] = target: T1, Mu-type opioid receptor (Rattus norvegicus, UniProt P33535); assay: Binding affinity towards Opioid receptor mu 1
Outline: (§1)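 Rat brain minus cerebellum, homogenised in 0.32 M sucrose and spun. The membrane pellet was preincubated 1 h at room temperature in Tris pH 7.5/NaCl to strip endogenous opioids. Filtration, scintillation counting.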

Mu-type opioid receptor [2] = target: T1, Mu-type opioid receptor; assay: Concentration required for inhibition of [3H]DAMGO binding to Opioid receptor mu 1 in rat brain membranes; format: cell membranes; outline: as §1

T1 sequence (P33535 whole entry): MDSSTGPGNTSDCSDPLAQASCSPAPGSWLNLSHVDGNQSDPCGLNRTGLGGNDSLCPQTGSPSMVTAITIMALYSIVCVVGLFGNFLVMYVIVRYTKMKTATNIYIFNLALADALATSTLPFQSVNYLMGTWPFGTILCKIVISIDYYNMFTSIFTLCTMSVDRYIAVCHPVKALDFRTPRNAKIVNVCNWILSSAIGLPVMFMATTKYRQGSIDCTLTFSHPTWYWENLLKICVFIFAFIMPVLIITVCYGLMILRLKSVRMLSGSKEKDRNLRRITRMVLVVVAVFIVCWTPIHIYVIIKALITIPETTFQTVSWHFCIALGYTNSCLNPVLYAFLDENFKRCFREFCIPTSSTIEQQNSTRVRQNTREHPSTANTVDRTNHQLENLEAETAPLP

Row | Compound | Ki (Mu-type opioid receptor [1]) [nM] | IC50 (Mu-type opioid receptor [2]) [nM]
1 | NC(=O)[C@H](Cc1ccccc1)NC(=O)CC(NC(=O)[C@@H]1CCCN1C(=O)C(N)Cc1ccc(O)cc1)c1c[nH]c2ccccc12 (single isomer, unassigned) | > 1000 | 
2 | NC(=O)CC(NC(=O)[C@H](Cc1c[nH]c2ccccc12)NC(=O)[C@@H]1CCCN1C(=O)[C@@H](N)Cc1ccc(O)cc1)c1ccccc1 (stereo partly drawn) | 908 | 680
3 | NC(=O)[C@H](Cc1ccccc1)NC(=O)[C@H](Cc1c[nH]c2ccccc12)NC(=O)C[C@@H]1CCCN1C(=O)[C@@H](N)Cc1ccc(O)cc1 | 10.4 | 72
4 | NC(=O)[C@H](Cc1ccccc1)NC(=O)[C@H](Cc1c[nH]c2ccccc12)NC(=O)[C@@H]1CCCN1C(=O)CC(N)c1ccc(O)cc1 (stereo partly drawn) | > 1000 | 
5 | NC(=O)[C@H](Cc1ccccc1)NC(=O)[C@H](Cc1c[nH]c2ccccc12)NC(=O)C[C@H]1CCCN1C(=O)[C@@H](N)Cc1ccc(O)cc1 | 0.33 | 1.8
